Source: ChEMBL document CHEMBL1143854 (Antimicrob Agents Chemother, 2007)
The source made the active and inactive calls. The calls are words filed in the database; no cut-off is given here.

Assays:
Format in all cases: functional, organism-based
[1] = tested on: Plasmodium falciparum; test: Reduction of [3H]chloroquine uptake in chloroquine-sensitive Plasmodium falciparum 3D7 infected erythrocytes after 90 min
Summary of the method: (§1)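 Trophozoite-stage parasitized erythrocytes (5% parasitemia, 1.5% hematocrit) added to microtubes holding unlabeled antimalarial plus radiolabeled drug ([3H]DHA 1.4 Ci/mmol or [3H]CQ 50.4 Ci/mmol); 37°C, 90 min. Cells spun through silicon oil, radioactivity by liquid scintillation. Uptake as percent of control parasitized erythrocytes after subtracting uninfected-erythrocyte uptake; at least two experiments, each in triplicate.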

[2] = tested on: Plasmodium falciparum; test: Reduction of [3H]chloroquine uptake in chloroquine-resistant Plasmodium falciparum RSA11 infected erythrocytes after 90 min
Summary of the method: (§2)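 [3H]chloroquine (50.4 Ci/mmol) uptake into trophozoite-infected erythrocytes (5% parasitemia, 1.5% hematocrit), with unlabeled antimalarial added at the start, 90 min at 37°C. Cells spun through silicone oil, radioactivity counted by liquid scintillation. Uptake given as percent of untreated infected-cell control after subtracting uptake in uninfected erythrocytes. At least two experiments, each in triplicate.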

[3] = tested on: Plasmodium falciparum; test: Reduction of [3H]dihydroartemisinin uptake in chloroquine-sensitive Plasmodium falciparum FC27 infected erythrocytes after 90 min; summary of the method: as §1
[4] = tested on: Plasmodium falciparum; test: Reduction of [3H]dihydroartemisinin uptake in chloroquine-resistant Plasmodium falciparum K1 infected erythrocytes after 90 min
Summary of the method: as §2, with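 “[3H]dihydroartemisinin (1.4” for “[3H]chloroquine (50.4”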

[5] = tested on: Plasmodium falciparum; test: Reduction of [3H]dihydroartemisinin uptake in chloroquine-sensitive Plasmodium falciparum 3D7 infected erythrocytes after 90 min; summary of the method: as §1
[6] = tested on: Plasmodium falciparum; test: Reduction of [3H]dihydroartemisinin uptake in chloroquine-resistant Plasmodium falciparum RSA11 infected erythrocytes after 90 min
Summary of the method: as §2, with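 “[3H]dihydroartemisinin (1.4” for “[3H]chloroquine (50.4”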

[7] = tested on: Plasmodium falciparum; test: Reduction of [3H]chloroquine uptake in chloroquine-sensitive Plasmodium falciparum FC27 infected erythrocytes after 90 min; summary of the method: as §1
[8] = tested on: Plasmodium falciparum; test: Antimalarial activity against chloroquine-sensitive Plasmodium falciparum FC27
[9] = tested on: Plasmodium falciparum; test: Antimalarial activity against chloroquine-sensitive Plasmodium falciparum T996
[10] = tested on: Plasmodium falciparum; test: Antimalarial activity against chloroquine-sensitive Plasmodium falciparum 3D7
[11] = tested on: Plasmodium falciparum; test: Antimalarial activity against chloroquine-sensitive Plasmodium falciparum 106/1
[12] = tested on: Plasmodium falciparum; test: Antimalarial activity against chloroquine-resistant Plasmodium falciparum 34-1/E
[13] = tested on: Plasmodium falciparum; test: Antimalarial activity against chloroquine-resistant Plasmodium falciparum K1
[14] = tested on: Plasmodium falciparum; test: Antimalarial activity against chloroquine-resistant Plasmodium falciparum RSA11
[15] = tested on: Plasmodium falciparum; test: Antimalarial activity against chloroquine-resistant Plasmodium falciparum 7G8-mdr7G8

| Structure (SMILES) | Activity [1] | Activity [2] | Activity ([2]; K1) | Activity [3] | Activity [4] | Activity [5] | Activity [6] | Activity [7] | IC50 [8] | IC50 [9] | IC50 [10] | IC50 [11] | IC50 [12] | IC50 [13] | IC50 [14] | IC50 [15] |
| --- | --- | --- | --- | --- | --- | --- | --- | --- | --- | --- | --- | --- | --- | --- | --- | --- |
| OC(c1cc(C(F)(F)F)nc2c(C(F)(F)F)cccc12)C1CCCCN1 (configuration not stated) | Active | Active | Active | Active | Active | Active | Active | Active |  |  |  |  |  |  |  |  |
| CCN(CC)CCCC(C)Nc1ccnc2cc(Cl)ccc12 (configuration not stated) | Active | Active | Active | Active | Active | Active | Active | Active |  |  |  |  |  |  |  |  |
| C[C@H]1[C@@H](O)O[C@@H]2O[C@@]3(C)CC[C@H]4[C@H](C)CC[C@@H]1[C@@]24OO3 | Active | Active | Active | Active | Active | Active | Active | Active |  |  |  |  |  |  |  |  |
| Clc1ccc2c(N3CCN(CCCN4CCN(c5ccnc6cc(Cl)ccc56)CC4)CC3)ccnc2c1 [PIPERAQUINE] | Active | Active | Active | Active | Active | Active | Active | Active | 29.6 nM | 19.9 nM | 36.9 nM | 22.2 nM | 16.4 nM |  |  |  |
| CO[C@H]1O[C@@H]2O[C@@]3(C)CC[C@H]4[C@H](C)CC[C@@H]([C@H]1C)[C@@]24OO3 | Active | Active | Active | Active | Active | Active | Active | Active |  |  |  |  |  |  |  |  |
| CCN(CC)Cc1cc(Nc2ccnc3cc(Cl)ccc23)ccc1O |  |  |  | Active | Active | Active | Active |  | 6.68 nM | 14.8 nM | 18.4 nM | 17.5 nM | 17.2 nM | 22.4 nM | 26.7 nM | 32.7 nM |
